# Assay results from ChEMBL document CHEMBL5724801, “EUbOPEN Chemogenomics Library - Multiplex” (2024).
# “And” between values parts separate entries of the source, which are not always exact repeats. Equal entries are not always repeated.
# Test system: HEK-293T
# Test: Multiplex assay against HEK293T
# Type: toxicity, cell-based
# Settings: human, 12 h, 1 µM, compound concentration 1 uM
# Summary of the method: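 At seeding, live cells were stained with Hoechst33342, BioTracker Green Microtubule Cytoskeleton Dye, MitoTracker Red and Annexin V Alexa Fluor 680. After compound addition they were imaged on a CQ1 microscope at 37°C and 5% CO2, and CellPathfinder machine-learning gating sorted them into Hoechst high-intensity objects or normal cells, with normal cells further split into healthy, pyknosed or fragmented nuclei and pyknosed cells into mitotic or apoptotic. Tubulin, mitochondrial-mass and membrane-permeability phenotypes are given as per cents of cells with healthy nuclei.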
Compound,Population Apoptotic (%),Population Fragmented Nuclei (%),Population Healthy Nuclei (%),Population Hoechst High Intensity Objects (%),Population Membrane Permeable-Phenotype (%),Population Mitochondria Different-Phenotype (%),Population Mitotic Cells (%),Population Normal (%),Population Pyknosed Nuclei (%),Population Tubulin-Different-Phenotype (%)
N[C@](CC1c2ccccc2Oc2ccccc21)(C(=O)O)[C@H]1C[C@@H]1C(=O)O,38% and 54%,6% and 7%,83% and 79%,7% and 5%,0%,43% and 58%,61% and 45%,92% and 94%,10% and 12%,27% and 25%
CC/C(=C(\c1ccc(O)cc1)c1ccc(OCCN(C)C)cc1)c1ccccc1 [AFIMOXIFENE],6.54% and 11.93%,0.55% and 3.45%,57.18% and 21.38%,0.28% and 0%,0.48% and 0%,43.96% and 29.03%,93.46% and 88.07%,99.72% and 100%,42.27% and 75.17%,–

# Same assay, conditions: human, 12 h, 1 µM, compound concentration 1 uM
row,Compound,Total Cell Count
1,N[C@](CC1c2ccccc2Oc2ccccc21)(C(=O)O)[C@H]1C[C@@H]1C(=O)O,447 and 270
2,CC/C(=C(\c1ccc(O)cc1)c1ccc(OCCN(C)C)cc1)c1ccccc1 [AFIMOXIFENE],363 and 145

# Same assay, conditions: human, 12 h, 10 µM, compound concentration 10 uM
Compound,Population Apoptotic (%),Population Fragmented Nuclei (%),Population Healthy Nuclei (%),Population Hoechst High Intensity Objects (%),Population Membrane Permeable-Phenotype (%),Population Mitochondria Different-Phenotype (%),Population Mitotic Cells (%),Population Normal (%),Population Pyknosed Nuclei (%),Population Tubulin-Different-Phenotype (%)
N[C@](CC1c2ccccc2Oc2ccccc21)(C(=O)O)[C@H]1C[C@@H]1C(=O)O,32%,9% and 4%,78% and 81%,8% and 7%,0,40% and 66%,67%,91% and 92%,12% and 13%,23% and 31%
CC/C(=C(\c1ccc(O)cc1)c1ccc(OCCN(C)C)cc1)c1ccccc1 [AFIMOXIFENE],25.32% and 29.82%,2.69% and 7.52%,–,0%,–,25.19% and 44.44%,74.68% and 70.18%,100%,53.2% and 85.71%,8.4% and 22.22%

# Same assay, conditions: human, 12 h, 10 µM, compound concentration 10 uM
row,Compound,Total Cell Count
1,N[C@](CC1c2ccccc2Oc2ccccc21)(C(=O)O)[C@H]1C[C@@H]1C(=O)O,381 and 382
2,CC/C(=C(\c1ccc(O)cc1)c1ccc(OCCN(C)C)cc1)c1ccccc1 [AFIMOXIFENE],297 and 133

# Same assay, conditions: human, 24 h, 1 µM, compound concentration 1 uM
Compound,Population Apoptotic (%),Population Fragmented Nuclei (%),Population Healthy Nuclei (%),Population Hoechst High Intensity Objects (%),Population Membrane Permeable-Phenotype (%),Population Mitochondria Different-Phenotype (%),Population Mitotic Cells (%),Population Normal (%),Population Pyknosed Nuclei (%),Population Tubulin-Different-Phenotype (%)
N[C@](CC1c2ccccc2Oc2ccccc21)(C(=O)O)[C@H]1C[C@@H]1C(=O)O,21% and 38%,8% and 9%,81% and 84%,3% and 5%,1% and 0%,24% and 30%,78% and 61%,96% and 94%,10% and 6%,15% and 16%
CC/C(=C(\c1ccc(O)cc1)c1ccc(OCCN(C)C)cc1)c1ccccc1 [AFIMOXIFENE],8.84% and 19.33%,1.87% and 0.54%,75.2% and 35.48%,0%,1.45% and 3.03%,15.56% and 16.67%,91.16% and 80.67%,100%,22.93% and 63.98%,15.56% and 13.64%

# Same assay, conditions: human, 24 h, 1 µM, compound concentration 1 uM
row,Compound,Total Cell Count
1,N[C@](CC1c2ccccc2Oc2ccccc21)(C(=O)O)[C@H]1C[C@@H]1C(=O)O,629 and 368

# Same assay, conditions: human, 24 h, 10 µM, compound concentration 10 uM
Compound,Population Apoptotic (%),Population Fragmented Nuclei (%),Population Healthy Nuclei (%),Population Hoechst High Intensity Objects (%),Population Membrane Permeable-Phenotype (%),Population Mitochondria Different-Phenotype (%),Population Mitotic Cells (%),Population Normal (%),Population Pyknosed Nuclei (%),Population Tubulin-Different-Phenotype (%)
N[C@](CC1c2ccccc2Oc2ccccc21)(C(=O)O)[C@H]1C[C@@H]1C(=O)O,29% and 40%,10% and 6%,79% and 82%,5,0%,30% and 41%,70% and 59%,94,10% and 11%,17% and 16%
CC/C(=C(\c1ccc(O)cc1)c1ccc(OCCN(C)C)cc1)c1ccccc1 [AFIMOXIFENE],49.01% and 63.64%,2.59% and 6.2%,–,0,0.44% and 4.55%,40.44% and 36.36%,50.99% and 36.36%,100,39.12% and 76.74%,28.44% and 27.27%

# Same assay, conditions: human, 24 h, 10 µM, compound concentration 10 uM
row,Compound,Total Cell Count
1,N[C@](CC1c2ccccc2Oc2ccccc21)(C(=O)O)[C@H]1C[C@@H]1C(=O)O,510 and 471
2,CC/C(=C(\c1ccc(O)cc1)c1ccc(OCCN(C)C)cc1)c1ccccc1 [AFIMOXIFENE],386 and 129

# Same assay, conditions: human, 48 h, 1 µM, compound concentration 1 uM
Compound,Population Apoptotic (%),Population Fragmented Nuclei (%),Population Healthy Nuclei (%),Population Hoechst High Intensity Objects (%),Population Membrane Permeable-Phenotype (%),Population Mitochondria Different-Phenotype (%),Population Mitotic Cells (%),Population Normal (%),Population Pyknosed Nuclei (%),Population Tubulin-Different-Phenotype (%)
N[C@](CC1c2ccccc2Oc2ccccc21)(C(=O)O)[C@H]1C[C@@H]1C(=O)O,12% and 17%,11% and 12%,80% and 81%,2% and 1%,2% and 0%,15% and 17%,87% and 82%,97% and 98%,7% and 6%,13% and 10%
CC/C(=C(\c1ccc(O)cc1)c1ccc(OCCN(C)C)cc1)c1ccccc1 [AFIMOXIFENE],7.69% and 13.19%,1.84% and 1.61%,85.71% and 61.85%,0% and 0.8%,6.52% and 3.25%,18.34% and 27.92%,92.31% and 86.81%,100% and 99.2%,12.45% and 36.55%,–

# Same assay, conditions: human, 48 h, 1 µM, compound concentration 1 uM
row,Compound,Total Cell Count
1,N[C@](CC1c2ccccc2Oc2ccccc21)(C(=O)O)[C@H]1C[C@@H]1C(=O)O,1040 and 654

# Same assay, conditions: human, 48 h, 10 µM, compound concentration 10 uM
Compound,Population Apoptotic (%),Population Fragmented Nuclei (%),Population Healthy Nuclei (%),Population Hoechst High Intensity Objects (%),Population Membrane Permeable-Phenotype (%),Population Mitochondria Different-Phenotype (%),Population Mitotic Cells (%),Population Normal (%),Population Pyknosed Nuclei (%),Population Tubulin-Different-Phenotype (%)
N[C@](CC1c2ccccc2Oc2ccccc21)(C(=O)O)[C@H]1C[C@@H]1C(=O)O,28% and 42%,13%,78% and 80%,2% and 4%,0%,17% and 25%,71% and 57%,97% and 95%,8% and 6%,8% and 12%
CC/C(=C(\c1ccc(O)cc1)c1ccc(OCCN(C)C)cc1)c1ccccc1 [AFIMOXIFENE],39.87% and 62.5%,2.24% and 6.98%,66.53% and 24.81%,0.2% and 0%,3.37% and 9.38%,77.3% and 65.62%,60.13% and 37.5%,99.8% and 100%,31.22% and 68.22%,–

# Same assay, conditions: human, 48 h, 10 µM, compound concentration 10 uM
row,Compound,Total Cell Count
1,N[C@](CC1c2ccccc2Oc2ccccc21)(C(=O)O)[C@H]1C[C@@H]1C(=O)O,789 and 687
